Measured values published in PMC9161413 (ACS Omega, 2022).

Assays:
K562 cells = experiment: Cell internalization, cytofluorimetric assay, K562; type: cell-based, human; details: 24 h, 5 μM
Method in brief: (§1)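 K562 cells (RPMI-1640, 5% FBS, 37 °C, 5% CO2) and MDA-MB-231 cells (DMEM with 4500 mg/L glucose, 10% FBS, 37 °C, 10% CO2) were treated 24 h at 5 μM. Flow cytometry detected the compound's intrinsic fluorescence (λexc 405 nm, λem 421 nm). Read-out was the percentage of cells above the untreated autofluorescence threshold; at least three independent experiments.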

MDA-MB-231 cells = experiment: Cell internalization, cytofluorimetric assay, MDA-MB-231; type: cell-based, human; details: 24 h, 5 μM
Method in brief: as §1

ERK1/2 phosphorylation = ERK1/2 phosphorylation in L929 cells, western blot; type: cell-based, murine; details: 24 h, 5 μM
Method in brief: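 Subconfluent L929 cells were exposed 24 h at 5 μM in serum-free medium. Cells were lysed in RIPA with PMSF, orthovanadate and protease inhibitors, and 40–60 μg protein was resolved on 4–12 Bis-Tris gels onto PVDF. Blots were probed overnight at 4 °C for phospho- and total ERK1/2 (vinculin loading control), with fluorescent secondaries and infrared imaging. Phospho-signal was normalised to total protein; three independent experiments; one-way ANOVA with Tukey test.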

N-Cadherin expression = experiment: N-cadherin expression in L929 cells, western blot; type: cell-based, murine; details: 24 h, 5 μM, compared to untreated cells
Method in brief: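 L929 cells (subconfluent, serum-free medium) were treated 24 h at 5 μM. RIPA lysates containing phosphatase/protease inhibitors (40–60 μg protein) were separated on 4–12 Bis-Tris gels and blotted to PVDF. N-cadherin antibody was applied overnight at 4 °C, with vinculin as loading control and infrared fluorescence detection. Densitometry was normalised to total protein and expressed as percent of untreated cells; three independent experiments; ANOVA with Newman–Keuls test.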

L929 cells = experiment: Inhibition of cell proliferation, MTT assay; type: cell-based, murine; details: 24 h, 1–10 μM
VEGFR-1 = details: read-out: IC50 VEGFR-1; cited from earlier work
VEGFR-3 = details: read-out: IC50 VEGFR-3; cited from earlier work
FGFR-2 = details: read-out: IC50 FGFR-2; cited from earlier work
FGFR-3 = details: read-out: IC50 FGFR-3; cited from earlier work
PDGFR-α = details: read-out: IC50 PDGFR-α; cited from earlier work
PDGFR-β = details: read-out: IC50 PDGFR-β; cited from earlier work

| Molecule | internalization / cell fluorescence (in words) (K562 cells) | internalization / cell fluorescence (in words) (MDA-MB-231 cells) | inhibition of ERK1/2 phosphorylation (in words) (ERK1/2 phosphorylation) | inhibition of N-Cad expression (in words) (N-Cadherin expression) | antiproliferative / cytostatic effect (in words) (L929 cells) | IC50 (VEGFR-1) [µM] | IC50 (VEGFR-3) [µM] | IC50 (FGFR-2) [µM] | IC50 (FGFR-3) [µM] | IC50 (PDGFR-α) [µM] | IC50 (PDGFR-β) [µM] |
| --- | --- | --- | --- | --- | --- | --- | --- | --- | --- | --- | --- |
| COC(=O)c1ccc2c(c1)NC(=O)/C2=C(\Nc1ccc(N(C)C(=O)CN2CCN(C)CC2)cc1)c1ccccc1 [nintedanib] | efficiently internalized | efficiently internalized | efficiently inhibits | almost by half | mild antiproliferative effect | 0.034 | 0.013 | 0.037 | […] | 0.059 | 0.065 |
| c(AmpLRGDL) [compound 6] | – | – | no inhibition | stronger inhibitory effect | mild antiproliferative effect | – | – | – | – | – | – |
